Our source for the inhibition, viability and differential viability (reversal) values is PubChem BioAssay.

Calls of active or inactive are those of the source.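 Rule for the calls, unless noted: active = viability loss from added drug above about 55%, and viability with drug at most 40%, in both replicates (limit read from the data, passing the limit was not always enough); inconclusive = both conditions met in only one replicate; inactive = neither replicate meets both conditions.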

Test [1] addresses Pantothenate synthetase (Mycobacterium tuberculosis (strain ATCC 25618 / H37Rv)) (UniProt P9WIL5). Description: Recombinant Mtb pantothenate synthetase (PanC) inhibitors, coupled enzyme, confirmatory (AID 375; call rule not given here;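 note: 0% = full reaction with vehicle and 100% = no enzyme background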). The conditions noted are these: coupled enzyme assay; at 10 µM, stronger effect = higher value.
Test [2] is described as follows: SK-BR-3 cell growth inhibitors, pilot screen, 24 h, human (AID 572;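 active = viability at or below 10% of carrier control in both of two separate runs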;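 note: compound exposure lasted between 18 and 24 h rather than exactly 24 h; 100% = carrier-treated control wells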). The conditions noted are these: SK-BR-3 viability, CellTiter-Glo luminescence, at 10 µM, stronger effect = lower value.
A short description of test [3]: HUVEC growth inhibition – cell-based, human, primary screen (AID 575;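 active = viability at or below 30% in both replicate assays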;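 note: 100% = median of untreated cell wells with 0.1% DMSO on each plate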). The note with it: HUVEC proliferation, CellTiter-Glo luminescence, 72 h; at 10 µM; stronger effect = lower value. The procedure, abridged: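 Material: primary human umbilical vein endothelial cells / Schedule: 72 h exposure, 37 °C, 5% CO2, 30 min RT equilibration / Signal: ATP-based CellTiter-Glo luminescent read / Read-out basis: percent of median DMSO-control luminescence / Control set: 32 DMSO-only cell-control wells (high), 32 MePR drug-control wells (low) per plate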

Test [4] is described as follows: growth inhibitors of H69AR lung tumor, primary screen, human, duplicate replicates (AID 580;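 active = viability at or under a set limit in both replicates, limit being median viability minus 3 SD, cut at about 48% in these data, passing the limit was not always enough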;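 note: 100% = mean luminescence of untreated wells and 0% = no signal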). The note with it: H69AR lung tumor cells viability, ATP luminescence, 72 h; at 10 µM; stronger effect = lower value.
The nature of test [5]: reversal of MRP1-mediated doxorubicin resistance, pilot screen, H69AR cells, doxorubicin co-treatment (AID 601). The conditions noted are these: CellTiter-Glo, 72 h, at 10 µM; for differential viability (reversal): stronger effect = higher value.
A short description of test [6]: 384-well plate pilot, post-Golgi transport modulator project, inhibition of yeast transport mutant growth (AID 636; in the data active = inhibition above about 31%). The conditions noted are these: absorbance 615 nm, about 18 h, stronger effect = higher value.
A short description of test [7]: growth suppression of yeast trafficking mutant, preliminary HTS, modulators of trafficking downstream of Golgi apparatus project, 1536-format plate, OD 615 nm (AID 637; in the data active = inhibition above about 30%). The conditions noted are these: yeast transport mutant growth, absorbance 615 nm, 18 h; stronger effect = higher value.
Setting [8] is: H69AR cells + 2 uM doxorubicin, measured here: viability with 2 uM doxorubicin, stronger effect = lower value.
Setting [9] is: H69AR cells, compound alone cytotoxicity.

Pantothenate synthetase (Mycobacterium tuberculosis (strain ATCC 25618 / H37Rv)), sequence (P9WIL5 whole entry, looked up): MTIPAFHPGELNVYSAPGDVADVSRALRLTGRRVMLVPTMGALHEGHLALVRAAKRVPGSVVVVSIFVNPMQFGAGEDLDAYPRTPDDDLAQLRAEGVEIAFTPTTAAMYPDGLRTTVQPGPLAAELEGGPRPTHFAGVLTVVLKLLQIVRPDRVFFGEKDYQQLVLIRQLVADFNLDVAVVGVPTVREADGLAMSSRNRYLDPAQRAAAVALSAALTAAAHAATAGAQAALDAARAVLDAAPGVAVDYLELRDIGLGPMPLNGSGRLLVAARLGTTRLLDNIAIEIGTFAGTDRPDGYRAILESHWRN

For `CCOc1cccc(N2C(=O)CC(=O)NC2=O)c1`, the inhibition in test [1] is 0% (inactive); in test [6], -2.6% (inactive); in test [7] it was -8.55% (inactive). The viability is 124% (inactive) in test [2]; 107% (inactive) in test [3]; 94.5% (inactive) in test [4]; 96.8% in test [5] (setting [8]); 94.5% in test [5] (setting [9]). Besides, the differential viability (reversal) in test [5] (H69AR cells + 2 uM doxorubicin) is -2.27% (inactive).
On to `CCCC(C)(COC(N)=O)COC(=O)NC(C)C` (stereo not drawn), for which the inhibition in test [1] was 0% (inactive); in test [6] it was -1.69% (inactive); in test [7], 4.17% (inactive). Moreover, the viability in test [2] was 88% (inactive); in test [3], 86.4% (inactive); in test [4], 100% (inactive); in test [5] (setting [8]), 103%; in test [5] (setting [9]), 100%. Moreover, the differential viability (reversal) in test [5] (H69AR cells + 2 uM doxorubicin) was -3.16% (inactive).
With `CC1=NOC2(C)Nc3ncnn3C(c3ccccc3)C12` (stereo not drawn), the values for the inhibition in test [1], in test [6] and in test [7] were 0% (inactive), -6.03% (inactive) and 7.9% (inactive), respectively. For the same compound, the viability was 118% (inactive) in test [2]; 93% (inactive) in test [3]; 94.5% (inactive) in test [4]; 97.5% in test [5] (setting [8]); 94.5% in test [5] (setting [9]). Besides, the differential viability (reversal) in test [5] (H69AR cells + 2 uM doxorubicin) was -3.04% (inactive).
In the case of `COC1=CC(=O)OC(/C=C/c2ccccc2)C1` (stereo not drawn), the inhibition in test [1] was 0% (inactive); in test [6] it was -1.56% (inactive); in test [7], -4.5% (inactive). Moreover, the viability in test [2] is 124% (inactive); in test [3], 96.6% (inactive); in test [4] it was 87.6% (inactive); in test [5] (setting [8]) it was 84.8%; in test [5] (setting [9]) it was 87.6%. For the same compound, the differential viability (reversal) in test [5] (H69AR cells + 2 uM doxorubicin) was 2.78% (inactive).
For `C[C@]12CCC(=O)C=C1CC[C@@H]1[C@@H]2CC[C@]2(C)C(=O)CC[C@@H]12`, the inhibition in test [1] is 0% (inactive); in test [6], -3.38% (inactive); in test [7], -0.83% (inactive). For the same compound, the viability was 79% (inactive) in test [2]; 76.8% (inactive) in test [3]; 85.3% (inactive) in test [4]; 86.8% in test [5] (setting [8]); 85.3% in test [5] (setting [9]). The differential viability (reversal) in test [5] (H69AR cells + 2 uM doxorubicin) was -1.5% (inactive).
In the case of `CNCCc1c[nH]c2ccccc12`, the inhibition is 0% (inactive) in test [1], -0.39% (inactive) in test [6] and 12% (inactive) in test [7]. The viability was 127% (inactive) in test [2]; 85.9% (inactive) in test [3]; 84.5% (inactive) in test [4]; 105% in test [5] (setting [8]); 84.5% in test [5] (setting [9]). In addition, in test [5] (H69AR cells + 2 uM doxorubicin), the differential viability (reversal) is -20.1% (inactive).
As for `COc1ccc(CC[n+]2cc(/N=C(\C)[O-])on2)cc1OC`, the inhibition in test [1] was 0% (inactive); in test [6] it was 0.52% (inactive); in test [7], 4.26% (inactive). For the same compound, the viability in test [2] is 146% (inactive); in test [3], 93.9% (inactive); in test [4], 92.1% (inactive); in test [5] (setting [8]) it was 95.2%; in test [5] (setting [9]) it was 92.1%. The differential viability (reversal) in test [5] (H69AR cells + 2 uM doxorubicin) was -3.11% (inactive).
Turning to `O=C(O)CCCc1ccc(N(CCCl)CCCl)cc1`, the inhibition is 0% (inactive) in test [1], -1.17% (inactive) in test [6] and 0.67% (inactive) in test [7]. Moreover, the viability was 78% (inactive) in test [2]; 68.1% (inactive) in test [3]; 81.8% (inactive) in test [4]; 99.1% in test [5] (setting [8]); 81.8% in test [5] (setting [9]). Moreover, the differential viability (reversal) in test [5] (H69AR cells + 2 uM doxorubicin) was -17.3% (inactive).
Consider `COC(=O)C1C2c3ccccc3OC1(C)N=c1s/c(=C/c3cnn(C)c3C)c(=O)n12` (stereo not drawn), for which the inhibition in test [1] is 7% (inactive); in test [6], -0.81% (inactive); in test [7], 8.18% (inactive). The viability in test [2] was 98% (inactive); in test [3], 83.4% (inactive); in test [4], 91.8% (inactive); in test [5] (setting [8]), 88.8%; in test [5] (setting [9]), 91.8%. The differential viability (reversal) in test [5] (H69AR cells + 2 uM doxorubicin) was 2.92% (inactive).
On to `CC(=NCCCN1CCOCC1)c1c(O)n(-c2ccccc2C)c(=O)[nH]c1=O`, for which the inhibition in test [1] was 0% (inactive); in test [6], -0.14% (inactive); in test [7], -5% (inactive). For the same compound, the viability in test [2] was 100% (inactive); in test [3], 91.3% (inactive); in test [4] it was 92.2% (inactive); in test [5] (setting [8]), 87%; in test [5] (setting [9]), 92.2%. The differential viability (reversal) in test [5] (H69AR cells + 2 uM doxorubicin) is 5.16% (inactive).
`CN1CCN(c2c[nH]c(=O)[nH]c2=O)CC1`: the inhibition in test [1] was 0% (inactive); in test [6] it was -7.53% (inactive); in test [7], -6.29% (inactive). The viability is 110% (inactive) in test [2]; 90.6% (inactive) in test [3]; 96.7% (inactive) in test [4]; 91.6% in test [5] (setting [8]); 96.7% in test [5] (setting [9]). Moreover, in test [5] (H69AR cells + 2 uM doxorubicin), the differential viability (reversal) is 5.06% (inactive).
As for `CC(C)OCCCNC(=O)c1c(N)n(Cc2cccs2)c2nc3ccccc3nc12`, the inhibition in test [1] was 0% (inactive); in test [6], -2.47% (inactive); in test [7] it was -7.33% (inactive). The viability in test [2] was 26%; in test [3], 6.24% (active); in test [4], 61.1% (inactive); in test [5] (setting [8]), 79.8%; in test [5] (setting [9]) it was 61.1%. Also, in test [5] (H69AR cells + 2 uM doxorubicin), the differential viability (reversal) is -18.8% (inactive).
In the case of `CNP1(NC)=NC(C(F)(F)F)=NC(C(F)(F)F)=N1`, the inhibition is 3% (inactive) in test [1], -6.99% (inactive) in test [6] and 4.36% (inactive) in test [7]. Moreover, the viability is 95% (inactive) in test [2]; 124% (inactive) in test [3]; 98.1% (inactive) in test [4]; 91.2% in test [5] (setting [8]); 98.1% in test [5] (setting [9]). In addition, the differential viability (reversal) in test [5] (H69AR cells + 2 uM doxorubicin) was 6.97% (inactive).
`CCCC(=O)OCC[N+](C)(C)C`: the figures for the inhibition in test [1], in test [6] and in test [7] were 0% (inactive), 1.04% (inactive) and 40.7% (active), respectively. Moreover, the viability in test [2] was 83% (inactive); in test [3], 93.4% (inactive); in test [4] it was 101% (inactive); in test [5] (setting [8]), 106%; in test [5] (setting [9]), 101%. The differential viability (reversal) in test [5] (H69AR cells + 2 uM doxorubicin) is -4.88% (inactive).
Consider `CN(C)CCc1nc2ccccc2c(=O)n1-c1ccccc1`, for which the inhibition in test [1] was 0% (inactive); in test [6], -2.08% (inactive); in test [7], -4.43% (inactive). The viability in test [2] was 107% (inactive); in test [3] it was 92.1% (inactive); in test [4], 90.6% (inactive); in test [5] (setting [8]), 91.6%; in test [5] (setting [9]), 90.6%. In addition, the differential viability (reversal) in test [5] (H69AR cells + 2 uM doxorubicin) is -1.03% (inactive).
For the compound `CCC(=NCC1CCCO1)c1c(O)n(Cc2ccccc2)c(=O)[nH]c1=O` (stereo not drawn), the inhibition in test [1] is 0% (inactive); in test [6], -4.29% (inactive); in test [7] it was 1.48% (inactive). Also, the viability in test [2] is 91% (inactive); in test [3], 107% (inactive); in test [4] it was 86.3% (inactive); in test [5] (setting [8]) it was 86.7%; in test [5] (setting [9]), 86.3%. Further, the differential viability (reversal) in test [5] (H69AR cells + 2 uM doxorubicin) is -0.335% (inactive).
As to `Cc1ccnc(-n2c(-c3ccco3)nc3ccccc3c2=O)c1`, the inhibition was 0% (inactive) in test [1], -2.47% (inactive) in test [6] and 1.15% (inactive) in test [7]. Also, the viability was 105% (inactive) in test [2]; 107% (inactive) in test [3]; 99.8% (inactive) in test [4]; 89.6% in test [5] (setting [8]); 99.8% in test [5] (setting [9]). Moreover, the differential viability (reversal) in test [5] (H69AR cells + 2 uM doxorubicin) was 10.2% (inactive).
